Activity calls are given as the source filed them.
How the values were obtained:
[1] = system: Plasmodium falciparum; assay: Antimalarial activity against chloroquine-sensitive Plasmodium falciparum D6; format: functional, organism-based
In short: (§1)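 In vitro blood-stage assay with P. falciparum clones: D6 (Sierra I/UNC isolate), W2 (Indochina I isolate) and TM91C235 (Southeast Asian isolate). Activity was expressed as IC90.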

[2] = system: Plasmodium falciparum; assay: Antimalarial activity against multidrug-resistant Plasmodium falciparum TM91C235; format: functional, organism-based; in short: as §1
[3] = system: Plasmodium falciparum; assay: Antimalarial activity against chloroquine-resistant, mefloquine-susceptible Plasmodium falciparum W2; format: functional, organism-based; in short: as §1
[4] = Toxicity in Plasmodium berghei KBG173-infected perorally dosed ICR mice (Mus musculus) assessed as maximum tolerated dose; format: organism-based; conditions: in vivo, po
In short: (§2)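 Orally dosed, P. berghei KBG 173-infected ICR mice in groups of five received compound suspended in 0.5% hydroxyethylcellulose-0.1% Tween 80 once daily for three consecutive days. Doses went up to 960 mg/kg. Toxicity was judged by survival and by gross lesions at necropsy.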

[5] = system: Mycobacterium tuberculosis; assay: Antitubercular activity against Mycobacterium tuberculosis H37Rv at 6.26 ug/ml by alamar blue assay; format: functional
In short: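 Screened against M. tuberculosis H37Rv at TAACF by Alamar blue assay at a cutoff of 6.26 µg/mL. Active was defined as >90% inhibition.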

[6] = system: Plasmodium berghei; assay: Antimalarial activity against Plasmodium berghei KBG173 infected ICR mice (Mus musculus) at 320 mg/kg/day peroral dose from days 3 to 5 post infection; format: functional; conditions: route oral
In short: (§3)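 Modified Thompson test in groups of five ICR mice. Mice were inoculated ip with P. berghei KBG 173-infected erythrocytes on day 0. Compound was suspended in 0.5% hydroxyethylcellulose-0.1% Tween 80 and given orally once daily on days 3-5. Blood smears were read on days 6-31. Cure was defined as alive on day 31 with no parasites in a blood film. Necropsy followed.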

[7] = Metabolic stability in mouse liver microsomes assessed as half life; format: ADME, Microsome
[8] = system: Plasmodium berghei; assay: Antimalarial activity against Plasmodium berghei KBG173 infected ICR mice (Mus musculus) at 320 mg/kg/day peroral dose from day 3 post infection at day 31 by modified Thompson test; format: functional, organism-based; in short: as §3
[9] = system: Plasmodium berghei; assay: Antimalarial activity against Plasmodium berghei KBG173 infected ICR mice (Mus musculus) assessed at 80 mg/kg/day peroral dose from days 3 to 5 post infection; format: functional; conditions: route oral; in short: as §3
[10] = system: Plasmodium berghei; assay: Antimalarial activity against Plasmodium berghei KBG173 infected ICR mice (Mus musculus) assessed at 20 mg/kg/day peroral dose from days 3 to 5 post infection; format: functional; conditions: route oral; in short: as §3
[11] = system: Mus musculus; assay: Toxicity in Plasmodium berghei KBG173-infected ICR mice (Mus musculus) at 960 mg/kg, perorally for 3 days; format: organism-based; design: dose 960 mg/kg, route oral; conditions: in vivo, po, 72 h; in short: as §2
[12] = Metabolic stability in human liver microsomes assessed as half life; format: ADME, Microsome
[13] = system: Plasmodium berghei; assay: Antimalarial activity against Plasmodium berghei KBG173 infected ICR mice (Mus musculus) at 20 mg/kg/day peroral dose from day 3 post infection at day 31 by modified Thompson test; format: functional, organism-based; in short: as §3
[14] = system: Mycobacterium tuberculosis; assay: Antitubercular activity against Mycobacterium tuberculosis H37Rv by microplate alamar blue assay; format: functional
In short: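 M. tuberculosis H37Rv was tested at TAACF by microplate Alamar blue assay (MABA). Inhibitory activity was reported as IC90.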

SMILES | IC90 [1] | IC90 [2] | IC90 [3] | IC50 [1] | MTD [4] | inhibition at 6.26 µg/mL [5] | Survival [6] | half-life [7] | IC50 [2] | Activity [8] | Survival [9] | IC50 [3] | Survival [10] | Activity [11] | half-life [12] | Activity [13] | IC90 [14]
CCN(CC)CCCC(C)Nc1ccnc2cc(Cl)ccc12 (configuration not stated) [CHLOROQUINE] | 15.9 nM | 264 nM | 640 nM |  |  |  |  |  |  |  |  |  |  |  |  |  | 
O=C(NCCNc1ccnc2cc(Cl)ccc12)C1CCC2(CC1)OOC1(CCCCC1)OO2 | 3.75 nM | 7.38 nM | 2.26 nM | 2.33 nM | > 960 mg/kg | > 90% | >31 days | > 60 min | 3.7 nM | Active | 26.2 days | 2 nM | 14.2 days | Non-toxic | > 60 min | inactive | 
CC(=O)O[C@H]1C[C@H]2[C@@H]([C@H](OC(C)=O)C[C@@H]3CC4(CC[C@@]32C)OOC2(CCCCC2)OO4)[C@@H]2CC[C@H]([C@H](C)CCCNCCNc3ccnc4cc(Cl)ccc34)[C@@]12C | 103 nM | 160 nM | 30.3 nM | 33.5 nM |  | > 90% |  |  | 30.2 nM |  |  | 22.9 nM |  |  |  |  | 330 nM
OC(c1cc(C(F)(F)F)nc2c(C(F)(F)F)cccc12)C1CCCCN1 (configuration not stated) [MEFLOQUINE] | 44.8 nM | 153 nM | 18.6 nM | 19 nM |  |  |  |  | 47.5 nM |  |  | 5.35 nM |  |  |  |  | 
CC(=O)O[C@H]1C[C@H]2[C@@H]([C@H](OC(C)=O)C[C@@H]3CC4(CC[C@@]32C)OOC2(CCCCC2)OO4)[C@@H]2CC[C@H]([C@H](C)CCC(=O)NCCNc3ccnc4cc(Cl)ccc34)[C@@]12C | 10.6 nM | 17.2 nM | 10.7 nM | 6.53 nM |  | > 90% |  |  | 8.54 nM |  |  | 4.47 nM |  |  |  |  | 400 nM
Clc1ccc2c(NCCNCC3CCC4(CC3)OOC3(CCCCC3)OO4)ccnc2c1 | 18.2 nM | 18.3 nM | 12.4 nM | 9.05 nM | > 960 mg/kg | > 90% | >31 days |  | 9.9 nM | Active | 26.4 days | 5.76 nM | 15.8 days | Non-toxic |  | inactive | < 430 nM
C[C@@H]1CC[C@H]2[C@@H](C)C(=O)O[C@@H]3O[C@@]4(C)CC[C@@H]1[C@]32OO4 [ARTEMISININ] | 12.8 nM | 17.4 nM | 11.5 nM | 9 nM |  |  |  |  | 13 nM |  |  | 6.7 nM |  |  |  |  | 

Reference: ChEMBL document CHEMBL1140092, “New chimeric antimalarials with 4-aminoquinoline moiety linked to a tetraoxane skeleton” (J Med Chem, 2008)
